# Shown is part of a subset that was picked to be rich in hits.
# T cruzi growth-1 – blocks T. cruzi growth in NIH3T3 culture | T. cruzi beta-gal in NIH3T3, GalScreen luminescence, 90 h | AID 624255 | 77,000 compounds, 5.9% hits | inhibition, % at 8.34 µM;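 active = mean inhibition above about 93%, with at least 55% of replicates each passing it, limit read from the data, passing the limit was not always enough; inconclusive = only one of those two conditions holds; inactive = neither condition holds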
# IDH1 mut inh – IDH1 R132H (human) inhibition | O75874 | IDH1 R132H reductase, diaphorase/resazurin fluorescence, 60 min | inhibition, % at 10 µM | 70,000 compounds, 0.18% hits; in the data active = inhibition above about 34%; inconclusive = no clear call, values can overlap the other calls; inactive = below about 11%;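 also: 0% = DMSO and 100% = no enzyme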
# Target sequence (O75874 whole entry R132H): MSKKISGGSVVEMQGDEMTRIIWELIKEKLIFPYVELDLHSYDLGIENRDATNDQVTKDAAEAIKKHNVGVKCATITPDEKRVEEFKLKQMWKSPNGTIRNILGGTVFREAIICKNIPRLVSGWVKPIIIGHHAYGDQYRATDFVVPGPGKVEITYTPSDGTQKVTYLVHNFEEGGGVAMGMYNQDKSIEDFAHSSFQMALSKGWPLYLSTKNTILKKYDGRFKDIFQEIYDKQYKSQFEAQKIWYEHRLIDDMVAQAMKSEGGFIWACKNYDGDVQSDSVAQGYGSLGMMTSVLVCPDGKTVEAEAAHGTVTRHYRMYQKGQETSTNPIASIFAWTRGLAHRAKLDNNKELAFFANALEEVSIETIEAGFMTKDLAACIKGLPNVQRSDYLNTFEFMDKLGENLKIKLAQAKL
# GASC1 inh – KDM4C (human) demethylase inhibition; GST-KDM4C 2-372, H3K9me3 peptide, LANCE TR-FRET; AID 720574; 96,000 compounds, 0.15% hits; inhibition, % at 12.5 µM; Q9H3R0;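 active = mean replicate inhibition above about 25%, with at least 55% of replicates also reaching it, limit read from the data, passing the limit was not always enough; inconclusive = only one of those two conditions met; inactive = neither condition met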
#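 System: N-terminal GST-fused human GASC-1 (KDM4C) fragment, residues 2-372 / Amount: 10 nM GST-KDM4C in enzyme reaction / Also added: H3K9me3 peptide with Fe(II)/2OG / Times: 30 min demethylation and 1 h detection at room temperature / Signal: LANCE TR-FRET / Read-out basis: Fall in 671/618 emission ratio as inhibition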
# T cruzi growth-2 – inhibitors of T. cruzi proliferation. T. cruzi beta-gal in NIH3T3, GalScreen luminescence, 90 h. shares compounds with T cruzi growth-1. inhibition, % at 8.35 µM. 5,600 compounds, 72% hits;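 active = mean replicate inhibition above about 95% and at least 55% of replicates individually reaching it, limit read from the data; inconclusive = only one of the two criteria is met; inactive = neither criterion is met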
# T cruzi growth-3 – inhibitors of T. cruzi proliferation. shares compounds with T cruzi growth-1. T. cruzi beta-gal in NIH3T3, GalScreen luminescence, 90 h. inhibition, % at 2.09 µM. 5,600 compounds, 21% hits;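 active = mean inhibition above about 95%, with at least 55% of replicates also reaching it, limit read from the data; inconclusive = meets just one of the two conditions; inactive = meets neither condition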;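 also: plate controls were neutral control median for no effect and positive control median for full effect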
# 3T3 cytotox – kills mouse NIH/3T3 fibroblasts. shares compounds with T cruzi growth-1. AID 651742. NIH/3T3 viability, CellTiter-Glo ATP luminescence, 90 h. cytotoxicity (signal decrease), % at 8.35 µM. 5,600 compounds, 14% hits;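 active = mean signal decrease across replicates above about 35% based on untreated-well scatter, with enough replicates individually passing, limit read from the data; inconclusive = no rule stated though some were filed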;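 also: 0% = median of neutral control wells and 100% = median of positive control wells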
# 3T3 cytotox 2 – kills mouse NIH/3T3 fibroblasts; shares compounds with T cruzi growth-1; NIH/3T3 viability, CellTiter-Glo ATP luminescence, 90 h; inhibition, % at 24.9 µM; 5,600 compounds, 56% hits; AID 651744;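 active = mean loss of cell viability signal at or above a set limit, and enough replicates individually reaching it; inconclusive = meets only the mean limit or only the replicate share; inactive = meets neither condition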;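 also: 0% = median of neutral control wells and 100% = median of positive control wells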
# * = called active by the depositor; ? = inconclusive; · = no result given.
SMILES,T cruzi growth-1,IDH1 mut inh,GASC1 inh,T cruzi growth-2,T cruzi growth-3,3T3 cytotox,3T3 cytotox 2
CS(=O)(=O)N1[C@H](CO)[C@H](c2ccc(C#Cc3cccc(F)c3)cc2)[C@@H]1C#N,89,·,-2,·,·,·,·
COc1ccc(-c2cn(CC[C@H]3CC[C@@H](NS(=O)(=O)c4ccccc4C)[C@@H](CO)O3)nn2)cc1,107*,0,0,103*,79,-1,-1
COc1ccc(CN(C)C[C@H]2OCCCC[C@H](C)Oc3ccc(NS(=O)(=O)c4cccs4)cc3C(=O)N([C@H](C)CO)C[C@@H]2C)cc1,35,·,2,·,·,·,·
COCC#Cc1ccc2c(c1)O[C@H](CN(C)Cc1cncnc1)[C@H](C)CN([C@H](C)CO)S2(=O)=O,15,3,-1,·,·,·,·
CN(C)CC(=O)N1[C@@H](C#N)[C@H](c2ccc(C#CC3CCCCC3)cc2)[C@@H]1CO,102*,·,-3,98*,38,20,104*
COc1ccc(C#Cc2ccc3c(c2)[C@H]2[C@H](CCN2C(=O)C2CC2)[C@@H](CO)N3)cc1,116*,·,-3,93,36,7,14
COc1ccc(NC(=O)CN(c2cc(Cl)cc(Cl)c2)S(C)(=O)=O)cc1OC,·,0,·,·,·,·,·
C[C@@H]1CCCCO[C@@H](CN(C)Cc2ccc(C(F)(F)F)cc2)[C@H](C)CN([C@H](C)CO)C(=O)c2cc(NC(=O)Nc3cccc4ccccc34)ccc2O1,?,-3,-2,105*,115*,30,14
C[C@H](CO)N1C[C@H](C)[C@H](CN(C)Cc2ccc(-c3ccccc3)cc2)Oc2c(NC(=O)c3ccc(-c4nccs4)cc3)cccc2C1=O,73,1,-10,·,·,·,·
O=C(C1CC1)N1CCCCN2[C@H](CO)[C@H](c3ccc(C#CC4CC4)cc3)[C@@H]2C1,46,·,·,·,·,·,·
C[C@H](CO)N1C[C@H](C)[C@@H](CN(C)Cc2ccccc2)Oc2cc(-c3cncnc3)ccc2S1(=O)=O,113*,-1,1,92,?,38*,70*
C[C@@H]1CN([C@@H](C)CO)C(=O)c2cc(NS(=O)(=O)c3ccc(F)cc3)ccc2O[C@@H](C)CCCCO[C@@H]1CN(C)S(=O)(=O)c1cccs1,97*,0,7,108*,2,-27,-11
COc1ccc(NC(=O)Nc2ccc3c(c2)C(=O)N([C@@H](C)CO)C[C@@H](C)[C@H](CN(C)Cc2ccc4c(c2)OCO4)OCCCC[C@@H](C)O3)cc1,91,0,0,·,·,·,·
COc1ccc(S(=O)(=O)N[C@H]2C=C[C@@H](CC(=O)N3CCC(Cc4ccccc4)CC3)O[C@@H]2CO)cc1,-8,0,1,·,·,·,·
C[C@@H]1CN([C@H](C)CO)C(=O)c2cc(C#C[C@@H](C)O)cnc2O[C@H]1CN(C)C(=O)c1ccncc1,11,·,1,·,·,·,·
COc1ccccc1CN1[C@@H]2Cn3c(ccc(C4=CCCC4)c3=O)[C@H]1[C@@H](C(=O)N(C)C)[C@@H]2CO,56,·,2,·,·,·,·
COCC(=O)Nc1ccc2c(c1)[C@H]1C[C@@H](CC(=O)NCc3ccccc3OC)O[C@H](CO)[C@H]1O2,1,0,-1,·,·,·,·
COc1ccc(NC(=O)N2CCCCN3[C@@H](CO)[C@H](c4ccc(-c5ccccc5C)cc4)[C@@H]3C2)cc1,102*,·,-2,101*,66,25,104*
C[C@H]1CN([C@@H](C)CO)C(=O)c2cccc(NC(=O)C3CCOCC3)c2O[C@@H]1CN(C)C(=O)NC1CCCCC1,37,·,-1,·,·,·,·
COc1cccc(-c2ccc([C@@H]3[C@H]4CN(CC5CC5)CCCCN4[C@H]3CO)cc2)c1,93,·,-1,·,·,·,·
CC(=O)N(C)C[C@@H]1OCc2ccccc2-c2ccccc2C(=O)N([C@H](C)CO)C[C@H]1C,-4,0,2,·,·,·,·
COc1cccc(S(=O)(=O)N(C)C[C@H]2OCc3cn(nn3)CCCC(=O)N([C@H](C)CO)C[C@@H]2C)c1,?,·,1,17,21,10,-5
O=C(Nc1cccc(F)c1)N1CCCCN2[C@@H](CO)[C@@H](c3ccc(C#CC4CC4)cc3)[C@@H]2C1,70,·,-2,·,·,·,·
Cc1cc(C(=O)Nc2cccc3c2O[C@@H](CN(C)Cc2ccc(Oc4ccccc4)cc2)[C@H](C)CN([C@H](C)CO)C3=O)n(C)n1,104*,·,10,104*,59,15,104*
CCC(=O)N1CCCCN2[C@H](CO)[C@H](c3ccc(-c4ccc(F)cc4)cc3)[C@@H]2C1,106*,·,0,78,-14,26,54*
SMILES,T cruzi growth-1,IDH1 mut inh,GASC1 inh,T cruzi growth-2,T cruzi growth-3,3T3 cytotox,3T3 cytotox 2
C[C@@H]1CN([C@@H](C)CO)C(=O)c2cccc(NC(=O)c3ccncc3)c2O[C@H]1CN(C)Cc1ccccc1,64,·,0,·,·,·,·
CN1C(=O)c2cc(NC(=O)c3cnccn3)ccc2OC[C@H]2O[C@@H](CC(=O)O)CC[C@@H]21,0,·,1,·,·,·,·
CC(C)C#Cc1cnc2c(c1)C(=O)N([C@@H](C)CO)C[C@H](C)[C@@H](CN(C)C(=O)c1cccnc1)O2,56,-1,1,·,·,·,·
C[C@H]1CN([C@@H](C)CO)S(=O)(=O)c2ccc(-c3ccncc3)cc2O[C@@H]1CN(C)C(=O)Nc1ccc(C(F)(F)F)cc1,102*,5,-1,104*,85,29,79*
O=C(Nc1ccccc1)N1CCCCN2[C@@H](CO)[C@H](c3ccc(C#Cc4ccccn4)cc3)[C@@H]2C1,72,·,0,·,·,·,·
C[C@@H]1CN([C@H](C)CO)S(=O)(=O)c2ccc(/C=C/c3ccccc3)cc2O[C@@H]1CN(C)Cc1cncnc1,90,0,-7,·,·,·,·
CCS(=O)(=O)N1CCC2(CC1)CN(C(=O)Cc1ccccn1)[C@@H](CO)c1[nH]c3cc(OC)ccc3c12,·,·,0,·,·,·,·
Cc1ccc(-c2ccc3c(c2)O[C@H](CN(C)C(=O)Nc2ccc(F)cc2)[C@@H](C)CN([C@H](C)CO)S3(=O)=O)cc1,16,0,2,·,·,·,·
